Assay results from ChEMBL document CHEMBL4689842, “EUbOPEN Chemogenomics Library wave 1” (2021).
Several values for one entry are separate records, joined by “and”; a condition that tells them apart may be missing. Identical values can stand only once.

Legend:
Type in all cases: toxicity, cell-based
[1] = test system: HEK-293T; test: Incucyte cell viability with HEK293T; conditions: human, 10 µM, compound concentration 10 uM; also: filed as whole numbers so only -1 and 0 and 1 occur
[2] = test system: Fibroblast; test: Incucyte cell viability with human fibroblast; conditions: 10 µM, compound concentration 10 uM; also: filed as whole numbers so only -1 and 0 and 1 occur
[3] = test system: HEK-293T; test: Multiplex assay against HEK293T; conditions: human, 10 µM, compound concentration 10 uM;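 as to Population Tubulin-Different-Phenotype (%): share of the cells with healthy nuclei that show this phenotype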
Summary of the method: (§1)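 On a CQ1 microscope at 37°C and 5% CO2, live cells were imaged after compound addition. They had been stained at seeding with Hoechst33342, BioTracker Green Microtubule Cytoskeleton Dye, MitoTracker Red and Annexin V Alexa Fluor 680. CellPathfinder machine-learning gating assigned cells to Hoechst high-intensity objects or normal cells, normal cells to healthy, pyknosed or fragmented nuclei, and pyknosed cells to mitotic or apoptotic. Tubulin, mitochondrial-mass and membrane-permeability phenotypes are per cents of healthy-nucleus cells.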

[4] = test system: U2OS; test: Multiplex assay against U2OS; conditions: human, 10 µM, compound concentration 10 uM; summary of the method: as §1
[5] = 0 h, replicate number 2, timepoint 0 hours
[6] = 18 h, replicate number 1, timepoint 18 hours
[7] = 24 h, replicate number 1, timepoint 24 hours

For CN1CCN(C(=O)C(C)(C)c2ccc(C(=O)Nc3cn4cc(-c5ccncc5)ccc4n3)cc2)CC1 [T3-CLK], the “Growth Rate” value [1, 5] was 1, the “Growth Rate” value ([1]; 6 h, replicate number 1, timepoint 6 hours) was 0 and the “Growth Rate” value ([1]; 12 h, replicate number 1, timepoint 12 hours) was 0. The “Growth Rate” value [1, 6] was 0, the “Growth Rate” value [1, 7] was 0 and the “Growth Rate” value [2, 5] was 0. The “Growth Rate” value [2, 6] was 1, the “Growth Rate” value [2, 7] was 1 and the “Population Hoechst High Intensity Objects (%)” value ([3]; 12 h, replicate 1) was 16% and 14% and 10%. The “Population Membrane Permeable-Phenotype (%)” value ([3]; 12 h, replicate 1) was 6% and 17%, the “Population Normal (%)” value ([3]; 12 h, replicate 1) was 83% and 85% and 89% and the “Population Pyknosed Nuclei (%)” value ([3]; 12 h, replicate 1) was 24% and 27%. The “Population Fragmented Nuclei (%)” value ([3]; 12 h, replicate 2) was 4% and 3% and 6%, the “Population Hoechst High Intensity Objects (%)” value ([3]; 12 h, replicate 2) was 7% and 4% and the “Population Membrane Permeable-Phenotype (%)” value ([3]; 12 h, replicate 2) was 10% and 5%. For the same compound, the “Population Mitotic Cells (%)” value ([3]; 12 h, replicate 2) was 49% and 79% and 91%, the “Population Normal (%)” value ([3]; 12 h, replicate 2) was 92% and 95% and the “Population Tubulin-Different-Phenotype (%)” value ([3]; 12 h, replicate 2) was 89% and 85% and 39%. The “Population Fragmented Nuclei (%)” value ([3]; 24 h, replicate 1) was 15% and 17% and 6%, the “Population Hoechst High Intensity Objects (%)” value ([3]; 24 h, replicate 1) was 18% and 17% and 6% and the “Population Membrane Permeable-Phenotype (%)” value ([3]; 24 h, replicate 1) was 9% and 11% and 13%. The “Population Normal (%)” value ([3]; 24 h, replicate 1) was 81% and 82% and 93%, the “Population Tubulin-Different-Phenotype (%)” value ([3]; 24 h, replicate 1) was 100% and 76% and 34% and the “Population Fragmented Nuclei (%)” value ([3]; 24 h, replicate 2) was 4% and 7%. The “Population Membrane Permeable-Phenotype (%)” value ([3]; 24 h, replicate 2) was 14% and 16% and 8%, the “Population Normal (%)” value ([3]; 24 h, replicate 2) was 91% and 97% and 94% and the “Population Tubulin-Different-Phenotype (%)” value ([3]; 24 h, replicate 2) was 91% and 70% and 94%. The “Population Apoptotic (%)” value ([3]; 48 h, replicate 1) was 92%, the “Population Fragmented Nuclei (%)” value ([3]; 48 h, replicate 1) was 19% and the “Population Healthy Nuclei (%)” value ([3]; 48 h, replicate 1) was 10%. For the same compound, the “Population Hoechst High Intensity Objects (%)” value ([3]; 48 h, replicate 1) was 18%, the “Population Membrane Permeable-Phenotype (%)” value ([3]; 48 h, replicate 1) was 0% and the “Population Mitochondria Different-Phenotype (%)” value ([3]; 48 h, replicate 1) was 94%. For the same compound, the “Population Mitotic Cells (%)” value ([3]; 48 h, replicate 1) was 7%, the “Population Normal (%)” value ([3]; 48 h, replicate 1) was 81% and the “Population Pyknosed Nuclei (%)” value ([3]; 48 h, replicate 1) was 70%. For the same compound, the “Population Tubulin-Different-Phenotype (%)” value ([3]; 48 h, replicate 1) was 77%, the “Total Cell Count” value ([3]; 48 h, replicate 1) was 216 and the “Population Apoptotic (%)” value ([3]; 48 h, replicate 2) was 91%. The “Population Fragmented Nuclei (%)” value ([3]; 48 h, replicate 2) was 7%, the “Population Healthy Nuclei (%)” value ([3]; 48 h, replicate 2) was 17% and the “Population Hoechst High Intensity Objects (%)” value ([3]; 48 h, replicate 2) was 4%. The “Population Membrane Permeable-Phenotype (%)” value ([3]; 48 h, replicate 2) was 12%, the “Population Mitochondria Different-Phenotype (%)” value ([3]; 48 h, replicate 2) was 79% and the “Population Mitotic Cells (%)” value ([3]; 48 h, replicate 2) was 8%. For the same compound, the “Population Normal (%)” value ([3]; 48 h, replicate 2) was 95%, the “Population Pyknosed Nuclei (%)” value ([3]; 48 h, replicate 2) was 75% and the “Population Tubulin-Different-Phenotype (%)” value ([3]; 48 h, replicate 2) was 87%. The “Total Cell Count” value ([3]; 48 h, replicate 2) was 142, the “Population Apoptotic (%)” value ([4]; 12 h, replicate 1) was 37% and 22% and the “Population Healthy Nuclei (%)” value ([4]; 12 h, replicate 1) was 90% and 71% and 89%. For the same compound, the “Population Hoechst High Intensity Objects (%)” value ([4]; 12 h, replicate 1) was 5%, the “Population Mitotic Cells (%)” value ([4]; 12 h, replicate 1) was 62% and 77% and the “Population Normal (%)” value ([4]; 12 h, replicate 1) was 94%. The “Population Pyknosed Nuclei (%)” value ([4]; 12 h, replicate 1) was 10% and 7%, the “Total Cell Count” value ([4]; 12 h, replicate 1) was 128 and 143 and 333 and the “Population Healthy Nuclei (%)” value ([4]; 12 h, replicate 2) was 88% and 70% and 87%. For the same compound, the “Population Hoechst High Intensity Objects (%)” value ([4]; 12 h, replicate 2) was 6% and 7% and 9%, the “Population Membrane Permeable-Phenotype (%)” value ([4]; 12 h, replicate 2) was 62% and 21% and 25% and the “Population Mitotic Cells (%)” value ([4]; 12 h, replicate 2) was 50% and 100% and 66%. For the same compound, the “Population Normal (%)” value ([4]; 12 h, replicate 2) was 93% and 92% and 90%, the “Population Pyknosed Nuclei (%)” value ([4]; 12 h, replicate 2) was 5% and 11% and 3% and the “Population Apoptotic (%)” value ([4]; 24 h, replicate 1) was 36% and 62% and 33%. For the same compound, the “Population Fragmented Nuclei (%)” value ([4]; 24 h, replicate 1) was 11% and 21% and 8%, the “Population Healthy Nuclei (%)” value ([4]; 24 h, replicate 1) was 81% and 64% and 77% and the “Population Hoechst High Intensity Objects (%)” value ([4]; 24 h, replicate 1) was 5% and 10% and 6%. For the same compound, the “Population Membrane Permeable-Phenotype (%)” value ([4]; 24 h, replicate 1) was 52% and 26% and 34%, the “Population Mitotic Cells (%)” value ([4]; 24 h, replicate 1) was 63% and 37% and 66% and the “Population Normal (%)” value ([4]; 24 h, replicate 1) was 94% and 90% and 93%. The “Population Pyknosed Nuclei (%)” value ([4]; 24 h, replicate 1) was 6% and 13% and 14%, the “Total Cell Count” value ([4]; 24 h, replicate 1) was 137 and 141 and 262 and the “Population Apoptotic (%)” value ([4]; 24 h, replicate 2) was 50% and 22%. For the same compound, the “Population Fragmented Nuclei (%)” value ([4]; 24 h, replicate 2) was 29% and 22% and 15%, the “Population Healthy Nuclei (%)” value ([4]; 24 h, replicate 2) was 58% and 66% and 70% and the “Population Hoechst High Intensity Objects (%)” value ([4]; 24 h, replicate 2) was 12% and 9%. The “Population Membrane Permeable-Phenotype (%)” value ([4]; 24 h, replicate 2) was 17% and 19%, the “Population Mitotic Cells (%)” value ([4]; 24 h, replicate 2) was 50% and 77% and the “Population Normal (%)” value ([4]; 24 h, replicate 2) was 87%. For the same compound, the “Population Pyknosed Nuclei (%)” value ([4]; 24 h, replicate 2) was 11%.
